Experimental findings from PubChem BioAssay are described below.

Values without a mark were called inactive. Records with an inconclusive call do not appear. Calls of active or inactive are those of the source.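 The calls were made as follows, unless noted: active = growth inhibition above 25% in both replicates, a cutoff set 3 SD above the mean; inconclusive = above 25% in only one replicate; inactive = the rest.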

The nature of test [1]: OD615 S. cerevisiae growth inhibition, permissive medium, pilot counter-assay, permissive growth control for S. cerevisiae lifespan shortening project (AID 705). The following applies: OD615, 24 h, at 10 µM, hits give high values. In outline: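 System: Engineered DeaD yeast | Buffer or medium: SC raffinose/galactose permissive medium | Doses: 10 µM single dose, 0.25% DMSO | Times: 24 h exposure, 30 °C | Measured by: OD615 turbidity read | Read-out: Yeast growth inhibition indicated by reduced 24 h OD615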

A short description of test [2]: Restrictive medium S. cerevisiae growth inhibition, OD615, pilot screen of yeast lifespan reduction project, restrictive growth control (AID 706;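 active = growth inhibition above a set limit, 3 SD over mean compound inhibition, in both replicates, cut at about 43% in these data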;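 also: modified DeaD lifespan yeast strain shifted to restrictive glucose medium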). To be noted: OD615, 48 h, at 10 µM, hits give high values. In outline:
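Assay system: engineered S. cerevisiae DeaD strain; Buffer or medium: CSMM-D glucose medium; Dosing: 10 µM compound, 0.25% DMSO; Times: cell pre-growth 4 h, compound exposure 48 h, 30 °C; Detection: absorbance (optical density) measured at 615 nm.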

Test [3] in a line: viability gain of MRP-1-high H69AR cells under doxorubicin, pilot screen, MRP-1 activator project, CellTiter-Glo, duplicate (AID 807;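 active = viability increase at or above a cutoff of the median across tested compounds plus 3 SD, cut at about 8.5% in these data, passing the limit was not always enough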;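 also: compound pretreatment 18-22 h then 72 h combined with doxorubicin; 0% = doxorubicin alone and 100% = vehicle without doxorubicin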). The following applies: H69AR viability with doxorubicin, CellTiter-Glo luminescence; at 10 µM; hits give high values.
Test [4] is described as follows: growth suppression of beta-catenin knockout HCT116, pilot screen, human colon tumor cells (AID 823;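 active = cell viability at or below a set limit in both duplicate runs, the limit being the all-compound median minus 4 SD, cut at about 23% in these data, passing the limit was not always enough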;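 also: 0% = wells killed by 20 µM Hyamine and 100% = untreated DMSO cell wells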). The following applies: CellTiter-Glo, 60 h, at 10 µM, hits give low values.
Test [5] is described as follows: growth suppression of PTEN-deleted HCT116, pilot screen, cell-based, HCT116 clonal line, CellTiter-Glo (AID 824;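 active = viability at or below 27.92% in each of two runs, the all-compound median minus 4 SD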;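 also: 0% = 20 µM Hyamine control and 100% = vehicle cell control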). The following applies: 60 h, at 10 µM, hits give low values.
Test [6] is described as follows: inhibitors of the yeast RAM network, pilot screen, dse1pr::URA3 reporter, 5-FOA selection (AID 869;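 active = inhibition over a set limit, the all-compound mean plus 3 SD, in both replicate runs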;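 also: 0% = DMSO wells with no growth and 100% = 10 µM 1-NA-PP1 with full growth; RAM network block rescues cells from 5-FOA so hits raise OD615 growth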). To be noted: S. cerevisiae dse1pr::URA3 5-FOA growth, OD615, 2 d; at 10 µM; hits give high values; strain carries analog-sensitive mutant Cbk1 kinase.
Test [7] is described as follows: RAM signaling pathway blockade in yeast – S. cerevisiae, Pdr1DBD-CYC8 efflux-inhibited sensitized strain, primary screen (AID 1298;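 active = RAM network inhibition above 8.4% in each of two replicates, 3 SD over the compound average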;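 also: 0% = DMSO untreated cells without growth and 100% = 10 µM 1-NA-PP1 full growth; higher means more yeast growth rescued from 5-FOA killing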). The following applies: S. cerevisiae cbk1-as DSE1-URA3 strain, 5-FOA growth OD615, 2 d; at 50 µM; hits give high values.

Take `CC(CCc1ccco1)NC(=O)Cn1nc(Cc2ccncc2)c2ccccc2c1=O` (stereo not drawn): the growth inhibition is -0.065% in test [1] and 3.82% in test [2]. Moreover, the viability increase in test [3] is -4.14%. The viability in test [4] was 89.4%; in test [5], 92.7%. The inhibition in test [6] was 2.26%. Besides, the RAM network inhibition in test [7] was 1.95%.
On to `CCOC(=O)c1cc(-c2ccc(C)o2)nn1CCC#N`, for which the growth inhibition in test [1] was -6.98%; in test [2], 4.24%. The viability increase in test [3] was 0.21%. For the same compound, the viability in test [4] was 101%; in test [5], 102%. Besides, in test [6], the inhibition is 0.86%. In test [7], the RAM network inhibition is 3.69%.
In the case of `O=C1C2C3C=CC(C3)C2C(=O)N1c1ccccc1` (stereo not drawn), the growth inhibition was -0.875% in test [1] and 4.47% in test [2]. In addition, the viability increase in test [3] is 0.71%. Further, the results for the viability in test [4] and in test [5] were 100% and 98.7%, respectively. The inhibition in test [6] was 1.81%. Also, in test [7], the RAM network inhibition was 1.49%.
For the compound `CCc1ccc(Nc2cc(C)nc3nc(C)nn23)cc1`, the growth inhibition is -16.8% in test [1] and -7.12% in test [2]. Further, in test [3], the viability increase was -4.04%. Further, the viability was 96.8% in test [4] and 96% in test [5]. For the same compound, the inhibition in test [6] was 1.99%. Besides, the RAM network inhibition in test [7] was 4.01%.
Regarding `O=C(Nc1nnc(-c2ccccc2)o1)Nc1ccccc1Cl`, the growth inhibition is -15.5% in test [1] and -12% in test [2]. Also, the viability increase in test [3] is -0.05%. Further, the results for the viability in test [4] and in test [5] were 104% and 97.4%, respectively. In addition, the inhibition in test [6] is 0.165%. The RAM network inhibition in test [7] is 4.83%.
With `CSCC[C@@H](C(=O)O)N1Cc2ccccc2C1=O`, the growth inhibition in test [1] was 7.93%; in test [2] it was 6.17%. Moreover, in test [3], the viability increase was 0%. The figures for the viability in test [4] and in test [5] were 105% and 103%, respectively. In addition, in test [6], the inhibition was 1.69%. Moreover, the RAM network inhibition in test [7] was -0.16%.
Regarding `Cc1ccc(N(C(=O)c2cccs2)C2C=CS(=O)(=O)C2)cc1` (stereo not drawn), the growth inhibition is -11.1% in test [1] and -10.6% in test [2]. Further, the viability increase in test [3] is -2.23%. Also, the values for the viability in test [4] and in test [5] were 98.3% and 94%, respectively. Further, the inhibition in test [6] was 1.96%. For the same compound, the RAM network inhibition in test [7] was 1.19%.
For the compound `O=C(O)c1cccc(CN2C(=O)CSC2=O)c1`, the growth inhibition in test [1] is -9.39%; in test [2] it was -12.3%. In addition, in test [3], the viability increase was -0.3%. The viability in test [4] was 95.7%; in test [5], 97.5%. Also, in test [6], the inhibition is 0.91%. Further, in test [7], the RAM network inhibition was 1.41%.
Regarding `C=CCSC1=N/C(=C\c2ccc(C)o2)C(=O)S1`, the figures for the growth inhibition in test [1] and in test [2] were -9.79% and -6.84%, respectively. Further, the viability increase in test [3] was -3.69%. For the same compound, the viability was 101% in test [4] and 98.6% in test [5]. Further, the inhibition in test [6] is 1.58%. For the same compound, the RAM network inhibition in test [7] is 2.06%.
Turning to `Cn1c(N)c(C(=O)COC(=O)Cc2ccsc2)c(=O)n(C)c1=O`, the values for the growth inhibition in test [1] and in test [2] were -10.1% and -0.56%, respectively. Further, the viability increase in test [3] is -0.79%. Also, the values for the viability in test [4] and in test [5] were 93.6% and 97.7%, respectively. In test [6], the inhibition was 0.31%. The RAM network inhibition in test [7] was -0.32%.
Take `Cc1ccc(NC(=O)CSC2=C(C#N)C(c3ccc4c(c3)OCO4)C3=C(CCCC3=O)N2)c(C)c1` (stereo not drawn): the figures for the growth inhibition in test [1] and in test [2] were 21.3% and 59.1% (active), respectively. In addition, the viability increase in test [3] was -5.27%. The viability in test [4] is 73.7%; in test [5], 72.7%. The inhibition in test [6] is 1.4%. Moreover, in test [7], the RAM network inhibition was 5.06%.
With `c1cncc(-c2noc(-c3ccco3)n2)c1`, the values for the growth inhibition in test [1] and in test [2] were -5.2% and 7%, respectively. Further, the viability increase in test [3] is 1.76%. The viability in test [4] is 96.7%; in test [5] it was 94.2%. Further, the inhibition in test [6] is 1.41%. Besides, the RAM network inhibition in test [7] was 4.61%.
Turning to `CNC(=O)c1c(NC(=O)c2nc3ccccc3s2)sc2c1CCC2`, the values for the growth inhibition in test [1] and in test [2] were 1.6% and -6.17%, respectively. Moreover, the viability increase in test [3] is -3.81%. For the same compound, the viability is 67.5% in test [4] and 61% in test [5]. Also, in test [6], the inhibition is 0.625%. Also, the RAM network inhibition in test [7] is 5.05%.
For the compound `Clc1ccc(CSc2nnc(-c3cccnc3)n2Cc2ccco2)c(Cl)c1`, the growth inhibition in test [1] was 1.24%; in test [2] it was 34.1%. In test [3], the viability increase was -3.29%. Also, the figures for the viability in test [4] and in test [5] were 87.3% and 88.2%, respectively. The inhibition in test [6] is 2.67%. The RAM network inhibition in test [7] was 11.6%.
For `CNC(=O)c1ccsc1NC(=O)c1ccc(Cl)s1`, the growth inhibition is -0.67% in test [1] and 14.4% in test [2]. The viability increase in test [3] is -3.2%. Also, the viability is 103% in test [4] and 85.6% in test [5]. In addition, the inhibition in test [6] is 1.08%. The RAM network inhibition in test [7] was 2.36%.
In the case of `Cc1ccc(C(=O)Nc2nc3ccccc3n2CCN2CCCC2)cc1`, the growth inhibition in test [1] was -11.4%; in test [2] it was -2%. In test [3], the viability increase is -5.99%. Also, the viability was 37.4% in test [4] and 51.5% in test [5]. Moreover, the inhibition in test [6] is 0.665%. Moreover, the RAM network inhibition in test [7] is 7.05%.
In the case of `CC(C)N1C(=O)CCC1C(=O)N1CCC(Cc2ccccc2)CC1` (stereo not drawn), the growth inhibition in test [1] is -8.06%; in test [2], 0.645%. Further, the viability increase in test [3] was 1.19%. Besides, the results for the viability in test [4] and in test [5] were 102% and 95.3%, respectively. In test [6], the inhibition was 1.92%. In addition, the RAM network inhibition in test [7] is 2.34%.
As for `CC1(C)CC(=O)C(C=Nc2ccccc2)=C(O)C1`, the figures for the growth inhibition in test [1] and in test [2] were -7.81% and 1.81%, respectively. For the same compound, the viability increase in test [3] was -1.32%. Moreover, the viability in test [4] was 98.1%; in test [5] it was 96.2%. Also, in test [6], the inhibition was 2.92%. Moreover, in test [7], the RAM network inhibition was 1.59%.
Consider `Cc1c(NC(=O)NCCN2C(=O)C3C4C=CC(C4)C3C2=O)c(=O)n(-c2ccccc2)n1C` (stereo not drawn), for which the values for the growth inhibition in test [1] and in test [2] were -9.82% and -8.71%, respectively. For the same compound, the viability increase in test [3] is 0.15%. Besides, the viability in test [4] is 98.2%; in test [5], 99.8%. Further, the inhibition in test [6] was 1.09%. Further, the RAM network inhibition in test [7] was 4.55%.
